Most compounds without a hit are left out; they make up all but 2.5% or so of the library.
ABHD5-PLIN5 inh = ABHD5-PLIN5 protein interaction inhibition | inhibition, % at 4 µM | 0.78% of 360,000 active | Split G. princeps luciferase complementation, luminescence, 4 h;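 active = inhibition above the mean inhibition across every tested compound plus 3 SD, cut at about 22% in these data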
Target sequence (Q00G26 whole entry, looked up): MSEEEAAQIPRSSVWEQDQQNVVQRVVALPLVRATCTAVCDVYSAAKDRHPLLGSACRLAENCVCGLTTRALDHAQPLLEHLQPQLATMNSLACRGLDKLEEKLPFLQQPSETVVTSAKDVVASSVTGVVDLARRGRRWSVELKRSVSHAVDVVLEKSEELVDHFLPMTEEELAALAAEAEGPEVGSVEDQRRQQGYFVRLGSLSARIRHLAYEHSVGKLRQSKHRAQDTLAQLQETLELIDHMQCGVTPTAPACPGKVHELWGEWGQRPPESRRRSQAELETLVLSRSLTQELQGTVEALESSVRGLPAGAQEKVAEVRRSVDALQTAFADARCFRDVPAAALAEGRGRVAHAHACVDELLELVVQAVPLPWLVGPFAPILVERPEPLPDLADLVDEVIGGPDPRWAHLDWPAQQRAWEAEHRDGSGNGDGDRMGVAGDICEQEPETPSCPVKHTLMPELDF
Target sequence (Q8WTS1 whole entry, looked up): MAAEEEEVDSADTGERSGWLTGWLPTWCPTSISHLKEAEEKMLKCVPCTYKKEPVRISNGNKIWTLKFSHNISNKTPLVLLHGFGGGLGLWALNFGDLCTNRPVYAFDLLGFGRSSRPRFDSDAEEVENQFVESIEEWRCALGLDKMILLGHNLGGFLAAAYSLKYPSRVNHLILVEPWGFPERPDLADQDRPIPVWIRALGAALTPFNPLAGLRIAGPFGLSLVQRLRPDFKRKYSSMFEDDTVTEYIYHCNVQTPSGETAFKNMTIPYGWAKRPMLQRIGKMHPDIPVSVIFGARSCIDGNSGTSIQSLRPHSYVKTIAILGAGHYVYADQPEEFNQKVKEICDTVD
Beta2AR agonist = human beta-2 adrenergic receptor agonism by FAP; P07550; Am2.2-beta2AR cells, FAP receptor internalization, flow cytometry; response, % (concentration not given with the values); 0.43% of 340,000 active;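 active = response above a set limit, near 3 SD of response in nonfluorescent compounds, cut at about 42% in these data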
MBD2 inh = blocks human MBD2 binding to methylated DNA; 0.31% of 370,000 active; AID 686964; inhibition, % at 4.4 µM; Q9UBB5; TR-FRET, MBD2 binding to methylated oligonucleotide; in the data active = inhibition above about 13%
Arrestin-AP2 inh = blocks beta-arrestin peptide binding to AP2 adaptin; AID 504490; 0.31% of 340,000 active; FITC-arrestin peptide / GST-AP2 beads, flow cytometry; AP2 beta2 appendage carries R879A mutation; inhibition, % at 10 µM;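 active = inhibition above a set limit, near 3 SD of compounds lacking own fluorescence, cut at about 54% in these data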
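test system = AP2 appendage R879A on GSH beads | buffer or medium = PBS plus Tween 20 (0.05%) and BSA (0.1%) | incubation = 12 min plus 1 h, RT | detection = bead flow cytometry, FITC channel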
UHRF1 MBD2 ctr = blocks human UHRF1 binding to methylated DNA | Q96T88 | UHRF1 binding to methylated oligo, TR-FRET | inhibition, % at 4.4 µM | 0.75% of 370,000 active | AID 687016; in the data active = inhibition above about 21%;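 note: UHRF1 SRA domain binding a hemimethylated CpG hairpin DNA probe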
Rin1-Abl PPI inh = human Rin1-Abl interaction inhibition. P00519+Q13671. TR-FRET Rin1/Abl binding, biochemical. inhibition, % at 7.35 µM. 0.4% of 360,000 active; in the data active = inhibition above about 5%, passing the limit was not always enough
Each line names hits and unclear results; the compound was inactive in the other large screens.

COc1ccc(-c2sc3cc(OC)c(OC)cc3c2C#CC(C)(C)O)cc1	none
C[C@@H]1CN([C@H](C)CO)S(=O)(=O)c2ccc(Br)cc2O[C@@H]1CN(C)Cc1ccc(C(=O)O)cc1	none (no result: Beta2AR agonist, Arrestin-AP2 inh)
COC(=O)C1=C(C)N(CCCC(=O)O)C(=O)NC1c1cc2c(cc1[N+](=O)[O-])OCO2 (centres undefined)	none
O=C(Cc1ccccc1)NC1CCCc2c1cnn2-c1ccc(F)cc1F (centres undefined)	none (no result: ABHD5-PLIN5 inh, Beta2AR agonist, Arrestin-AP2 inh, Rin1-Abl PPI inh)
COCCCNC(=O)C[C@@H]1C(=O)N2CCCC3=C2[C@@]1(C(=O)OC)CCCC3	none (no result: ABHD5-PLIN5 inh, Beta2AR agonist, Arrestin-AP2 inh, Rin1-Abl PPI inh)
Nc1c(Cl)ncnc1N/N=C/c1ccccn1	none (no result: ABHD5-PLIN5 inh, Beta2AR agonist, Arrestin-AP2 inh, Rin1-Abl PPI inh)
COP(=O)(O)C(COCCC(CC(C)C)NC(=O)OCc1ccccc1[N+](=O)[O-])NC(=O)OCc1ccccc1 (centres undefined)	none (no result: ABHD5-PLIN5 inh, Beta2AR agonist, Arrestin-AP2 inh, Rin1-Abl PPI inh)
CC(=O)n1cc(C(C[N+](=O)[O-])SCCN)c2ccccc21 (centres undefined)	Beta2AR agonist 76 (no result: MBD2 inh, UHRF1 MBD2 ctr)
O=C1COc2ccc(C(=O)COC(=O)CNS(=O)(=O)c3cccc(F)c3)cc2N1	MBD2 inh 18
CCOC(=O)c1csc(NC(=O)C2CCCN(S(=O)(=O)c3ccc([N+](=O)[O-])cc3)C2)n1 (centres undefined)	none (no result: ABHD5-PLIN5 inh, Beta2AR agonist, Arrestin-AP2 inh, Rin1-Abl PPI inh)
C/C(=N/NC(=O)C1CC1(c1ccccc1)c1ccccc1)c1ccco1 (centres undefined)	UHRF1 MBD2 ctr 28
Clc1ccc2c(NCc3ccccn3)ccnc2c1	none
COc1ccc(-c2sc3cc(OC)c(OC)cc3c2C#CCO)cc1	UHRF1 MBD2 ctr 22
Cn1cc(C2(c3c[nH]c4ccccc34)CCN(C(=O)OC(C)(C)C)CC2)c2ccccc21	none (no result: ABHD5-PLIN5 inh, Beta2AR agonist, Arrestin-AP2 inh, Rin1-Abl PPI inh)
COc1ccc(C(=O)Nc2ccc3c(c2)nc(CN2CCCC2)n3C)cc1	UHRF1 MBD2 ctr 34
CCOC(=O)c1c(-c2ccc(-c3ccccc3)cc2)csc1NC(=O)C1C2CCC(O2)C1C(=O)O (centres undefined)	ABHD5-PLIN5 inh 34
O=C(CCSCc1ccccc1Cl)NC1CCCC1	UHRF1 MBD2 ctr 24
CCOC(=O)c1c(-c2ccccc2)csc1NC(=O)C1CCCO1 (centres undefined)	none
COc1ccccc1NC(=O)C1=C(C)N(c2ccccc2)C(=S)NC1c1cccc(C(F)(F)F)c1 (centres undefined)	none
Cc1ccc(NS(=O)(=O)c2ccc(-n3cccn3)cc2)c(Cl)c1	none (no result: Beta2AR agonist, Arrestin-AP2 inh)
COc1cccc(C2/C(=C(/O)c3ccc(C)cc3)C(=O)C(=O)N2Cc2ccco2)c1 (centres undefined)	UHRF1 MBD2 ctr 29
CN(C)S(=O)(=O)c1cccc(C(=O)N/N=C\c2ccccc2)c1	none (no result: ABHD5-PLIN5 inh, Beta2AR agonist, Arrestin-AP2 inh, Rin1-Abl PPI inh)
Cc1c(C(O)(c2ccccc2)c2ccccc2)[n+]2ccccc2n1C	none (no result: ABHD5-PLIN5 inh, Beta2AR agonist, Arrestin-AP2 inh, Rin1-Abl PPI inh)
COc1ccc(C(=O)N(CN2CCCC2=O)c2ccc(C)cc2)cc1	none
Cc1cc2ccccn2c1C(C[N+](=O)[O-])c1ccc(N(C)C)cc1 (centres undefined)	ABHD5-PLIN5 inh 23
COc1ccc(/C=C(\NC(=O)c2ccccc2)C(=O)N2CCCCC2)cc1OC	UHRF1 MBD2 ctr 56
Nc1c(Cl)ncnc1N/N=C/c1ccc2ccccc2n1	Rin1-Abl PPI inh 6.4 (no result: Arrestin-AP2 inh)
C[C@@H]1CN([C@H](C)CO)S(=O)(=O)c2ccc(Br)cc2O[C@H]1CN(C)C(=O)C1CC1	UHRF1 MBD2 ctr 21 (no result: Beta2AR agonist, Arrestin-AP2 inh)
Clc1ccc(-c2nnc3sc(-c4ccc(Br)o4)nn23)cc1	none
Cc1cc(C)n2nc(SCCC(=O)NCc3ccccc3)nc2n1	UHRF1 MBD2 ctr 36
CCOC(=O)c1sc2nc(C)nc(NCCc3ccccn3)c2c1C	UHRF1 MBD2 ctr 69
CCC(C)NS(=O)(=O)c1ccc2[nH]c(=O)oc2c1 (centres undefined)	none (no result: ABHD5-PLIN5 inh, Beta2AR agonist, Arrestin-AP2 inh, Rin1-Abl PPI inh)
CC(C)Oc1ccc(/C=C/C(=O)NCC2COc3ccccc3O2)cc1 (centres undefined)	Beta2AR agonist 58
O=C(/C=C/c1ccccc1F)c1ccoc1	ABHD5-PLIN5 inh 31
Cc1ccc(Nc2nc(N)c3ccccc3n2)cc1Cl	UHRF1 MBD2 ctr 38
Cn1nc(C(=O)Nc2nc3ccccc3[nH]2)c2ccccc2c1=O	Beta2AR agonist 56
CC(C)c1ccc(S(=O)(=O)/N=C2/C=C(Sc3ncn[nH]3)C(=O)c3ccccc32)cc1	Rin1-Abl PPI inh 7.7 (no result: MBD2 inh, UHRF1 MBD2 ctr)
O=C(Cn1ccc2ccccc2c1=O)N1CCN(c2cccc(Cl)c2)CC1	ABHD5-PLIN5 inh 22
C=CCN(C(=O)[C@@H](C1CC1)[C@@H](O)c1ccc2ccccc2c1)c1ccccc1	none (no result: ABHD5-PLIN5 inh, Beta2AR agonist, Arrestin-AP2 inh, Rin1-Abl PPI inh)
CC1=NN(c2ccc(Cl)cc2)C(=O)C1C(c1cccc(O)c1)c1c(C)[nH]n(-c2ccc(Cl)cc2)c1=O (centres undefined)	none (no result: MBD2 inh, UHRF1 MBD2 ctr)
